OX1R antag-1 = OX1R (HCRTR1) antagonists, primary screen, fluorescence, CHO/OX1R cells, Fluo-8 calcium, orexin A; inhibition, % at 5 µM; actives 0.43% (n = 330,000); Orexin/Hypocretin receptor type 1 (Homo sapiens), O43613; Fluo-8 calcium fluorescence;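 active means inhibition above its plate's threshold, mean inhibition of all tested compounds on the plate plus 3 SD, cut at about 37% in these data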;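 further: 0% = orexin A challenge wells and 100% = SB-334867-A antagonist wells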
CHO parental Ca = ATP-evoked calcium signal inhibitors, parental CHO, primary screen, counter-screen for OX1R antagonist project, cell-based, fluorescence, Fluo-8 calcium dye; inhibition, % at 5.6 µM; actives 0.63% (n = 330,000); parental CHO-K1, ATP-induced calcium, Fluo-8 fluorescence; AID 463079, 2010;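 active means inhibition above that plate's mean sample inhibition plus 3 SD, cut at about 26% in these data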;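 further: 0% = ATP-challenged DMSO wells and 100% = DMSO wells without ATP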
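Material: parental CHO cells / Compound: single nominal dose of 5.6 µM per compound / Signal: Fluo-8 fluorescence / Replicates: singlicate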
GalR3 antag = GalR3 antagonists in HEK293 cells, primary screen, cell-based, fluorescence readout | Galanin receptor type 3 (Homo sapiens), O60755 | HEK293 GalR3-CNG cAMP membrane potential fluorescence; galR3 body fused to GalR1 C-terminus | inhibition, % at 3 µM | actives 0.44% (n = 360,000) | AID 651719, 2012;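 active means inhibition above the screen-wide average plus 3 SD, cut at about 13% in these data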;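 further: forskolin and galanin both at EC90 stimulate the cells; cAMP rise reported by CNG channel membrane potential dye signal; 0% = forskolin plus galanin with DMSO and 100% = forskolin alone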
Target sequence (O60755 1-299 limits assumed): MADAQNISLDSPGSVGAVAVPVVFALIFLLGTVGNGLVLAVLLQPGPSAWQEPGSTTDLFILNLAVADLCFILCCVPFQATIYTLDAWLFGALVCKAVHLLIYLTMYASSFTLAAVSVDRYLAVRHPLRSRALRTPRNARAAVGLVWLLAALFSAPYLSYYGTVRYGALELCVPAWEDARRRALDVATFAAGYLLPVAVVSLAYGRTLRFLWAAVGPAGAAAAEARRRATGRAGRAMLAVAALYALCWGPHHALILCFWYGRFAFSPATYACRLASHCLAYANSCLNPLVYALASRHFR
GPR7 antagonist = GPR7 receptor antagonists, primary screen, cell-based, fluorescence, single concentration | Neuropeptides B/W receptor type 1 (Homo sapiens), P48145 | GPR7-expressing cells, fluorescence antagonist assay | inhibition, % at 4.4 µM | actives 1.1% (n = 290,000) | AID 1861, 2009; in the data active means inhibition above about 16%, passing the limit was not always enough;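 further: cells stimulated with the agonist NPW; 0% = agonist with vehicle and 100% = vehicle without agonist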
Target sequence (P48145 whole entry, looked up): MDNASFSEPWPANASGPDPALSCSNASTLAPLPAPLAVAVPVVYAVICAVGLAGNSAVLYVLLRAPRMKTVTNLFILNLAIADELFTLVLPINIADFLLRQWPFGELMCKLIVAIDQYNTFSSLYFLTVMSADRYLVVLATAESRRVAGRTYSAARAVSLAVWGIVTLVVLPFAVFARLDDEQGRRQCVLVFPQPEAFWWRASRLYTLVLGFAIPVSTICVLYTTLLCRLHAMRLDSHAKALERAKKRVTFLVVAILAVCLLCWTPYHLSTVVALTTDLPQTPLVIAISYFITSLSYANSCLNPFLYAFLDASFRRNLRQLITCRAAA
OX1R antag-2 = antagonists of human orexin 1 receptor (OX1R); OX1R-expressing cells, FRET antagonist read-out; Orexin/Hypocretin receptor type 1 (Homo sapiens), O43613; inhibition, % at 6.6 µM; actives 1.8% (n = 330,000); in the data active means inhibition mostly above about 38%, no sharp cut-off; inactive means mostly below about 40%;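 further: 0% = agonist challenge alone and 100% = reference antagonist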
GalR3 conf = GalR3 antagonist hit confirmation, cell-based, fluorescence, triplicate. shares compounds with GalR3 antag. HEK293 GalR3 CNG cAMP biosensor, membrane potential fluorescence; galR3 fused to GalR1 carboxy tail; challenged with forskolin and galanin at EC90. inhibition, % at 3 µM. actives 59% (n = 1,600);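 active means inhibition above the primary screen's cutoff, the mean inhibition of all screened compounds plus 3 SD, cut at about 13% in these data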;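 further: 0% = forskolin plus galanin and 100% = forskolin alone with DMSO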
CNG parental = nonspecific cAMP agonists in parental HEK-CNG cells, counter-screen for GalR3 antagonist project, cell-based, fluorescence, high throughput; shares compounds with GalR3 antag; HEK293-CNG parental cells, cAMP membrane potential fluorescence; normalised: DMSO wells 0%, forskolin wells 100%; activation, % at 3 µM; actives 10% (n = 1,600); AID 652268, 2013; in the data active means activation above about 1.3%
An asterisk follows results filed as active; . = no result shown; ! = a repeat was not active. The list is not random: actives were taken first. Their share in the collection is about 3.1%.

SMILES	OX1R antag-1	CHO parental Ca	GalR3 antag	GPR7 antagonist	OX1R antag-2	GalR3 conf	CNG parental
CC1(c2cccc(Br)c2)NC(=O)N(CC(=O)Nc2ccc3c(c2)OCO3)C1=O (stereo unspecified)	-18	-8	4	.	0	.	.
CC1(CSc2ccccc2)CC(=O)N1 (stereo unspecified)	.	.	21*	.	.	29*	0
COc1cc(CCC(=O)OCC(=O)Nc2ccc(C(N)=O)cc2)cc(OC)c1OC	4	-7	.	-7	14	9	0
Cc1ccc(S(=O)(=O)NC(=O)Nc2ccc(C)cc2C)cc1	.	.	-1	0	.	.	.
COc1ccccc1-n1c(-c2cc(-c3ccc(F)cc3)n[nH]2)n[nH]c1=S	-26	-14	14*	-10	12	13*	0
COc1ccc(CN(C)C(=O)c2cnc(C)cn2)c(OC)c1OC	-2	-13	-11	-16	7	.	.
Cn1nccc1C(=O)NC1CCCc2c1cnn2-c1ccc(C(C)(C)C)cc1 (stereo unspecified)	22	56*	109*	13	49*	122*	0
Cc1ccc(S(=O)(=O)NCc2ccncc2)c(C)c1C	3	41*	86*	15	31	111*	-1
COc1cc([N+](=O)[O-])cc(/C=N/NC(=O)c2cncc(Br)c2)c1O	-12	-2	25*	-8	27	38*	0
Cc1ccccc1S(=O)(=O)N1[C@@H](c2ccc(Br)cc2)C(C(=O)O)=CC[C@H]1c1ccc(Cl)cc1	7	-12	-7	.	34	.	.
O=C(CC1CCCC1)N[C@H](C(=O)N1CCC[C@H]1C(=O)NCCc1ccccc1Cl)c1ccccc1	.	.	-7	.	.	.	.
CC(C)[C@H](NC(N)=O)C(=O)Nc1cccc(S(=O)(=O)NC2=NCCCCC2)c1	.	.	-3	.	.	.	.
C/C(Cn1nnc([N+](=O)[O-])n1)=N\NC(=O)c1cccc(Cl)c1	2	-1	-1	-14	24	.	.
Cc1ccnc(Nc2nc(-c3sc(C)nc3C)cs2)c1	-34	-25	32*	.	30	36*	0
COc1ccc(CN2C(=O)c3ccccc3C2c2nnnn2C(C)C)cc1 (stereo unspecified)	.	.	1	.	.	.	.
Cc1ccc([N+](=O)[O-])cc1S(=O)(=O)N1CCCC1	-15	-3	.	-6	33	0	0
CC(C)CNC(=O)c1ccc2c(c1)C(=O)N(Cc1ccco1)C2=O	-11	-13	-5	-3	10	.	.
COc1ccc(C(=O)c2ccc3oc(-c4ccc(OC)cc4)c(-c4ccc(O)cc4)c3c2)cc1	26	11	13*	.	6	5	-1
COc1ccc(-c2cc(C(F)(F)F)nc(S(C)(=O)=O)n2)cc1	-10	-4	32*	19	15	13*	1
Cc1sc2ncnc(NCC(O)c3ccccc3)c2c1C (stereo unspecified)	20	43*	38*	2	28	25*	1
CN(C(=O)c1ccc(NC(=O)Cc2ccc(NC(=O)C3CCN(C(=O)C4CC4)CC3)cc2)cc1)C1CCCC1	.	.	-3	.	.	.	.
COc1ccc(Cl)cc1NC(=O)Nc1ccccc1SC	-3	2	.	12	23	11	0
CC1CCCC(NC(=O)c2ccc3snnc3c2)C1C (stereo unspecified)	-27	-9	0	6	11	.	.
Cc1cccc(-c2noc(CN(C(=O)c3ccc(Br)o3)C(C)C)n2)c1	-21	-15	4	-10	35	.	.
COC(=O)CNC(=O)CN1c2cccc3cccc(c23)S1(=O)=O	5	2	13*	9	29	0	0
SMILES	OX1R antag-1	CHO parental Ca	GalR3 antag	GPR7 antagonist	OX1R antag-2	GalR3 conf	CNG parental
Nc1oc2ccccc2c1C(=O)Cc1ccccc1O[C@@H]1O[C@H](CO)[C@@H](O)[C@H](O)[C@H]1O	-6	-4	16*	.	8	9	0
COc1ccc(-c2ccc(-c3cc(=O)oc4c(C(C)C)ccc(C)c34)cc2)cc1	-6	-19	23*	.	7	13*	0
CC(C)[C@H](NC(=O)c1c(F)cccc1F)C(=O)N1CCN(c2ccc(F)cc2)CC1	-9	-30	13*	-1	6	4	0
COc1cc(/C=C/c2ccc3cccc([N+](=O)[O-])c3n2)ccc1OCC(=O)O	-4	-4	67*	-14	15	66*	0
Cc1ccc(OCc2cc(C(=O)NC3CCCCC3)no2)cn1	-16	14	-7	1	24	.	.
CCN(CC)CCNC(=O)C(=O)NCC1OCCN1S(=O)(=O)c1ccc(Cl)cc1 (stereo unspecified)	2	1	2	-13	5	.	.
Cc1ccc(OCCCC(=O)Nc2ccc(Cl)c(S(=O)(=O)N3CCOCC3)c2)cc1	23	-8	-8	.	2	.	.
Fc1ccc(-c2nnc(-c3ccc4ccccc4c3)o2)cc1	.	.	-6	.	.	.	.
CCCNC(=O)Cn1c(=O)/c(=C/c2ccc(-c3cccc([N+](=O)[O-])c3)o2)s/c1=C\C(=O)C(C)(C)C	.	.	-4	.	.	.	.
CN(C)c1ccc(CC(=O)N2CCCC(c3cc(C(=O)Nc4ccc(C(C)(C)C)cc4)no3)C2)cc1 (stereo unspecified)	.	.	49*	.	.	109*	-1
Cn1c(=O)c2c(ncn2Cc2ccc(Cl)cc2)n(C)c1=O	-28	-4	15*	-8	15	0	0
Cc1nc2c3ccccc3nc(NNC(=O)CCC(=O)NCCC(C)C)n2n1	-5	-7	-1	-8	14	.	.
COc1ccc(CCN(C)C(=O)Cc2ccc(-c3ccccc3)cc2)cc1OC	-9	16	35*	10	33	63*	0
O=C(N/N=C/c1ccccc1C(F)(F)F)c1ccc2nc[nH]c2c1	-2	-6	-7	-9	17	.	.
S=C(NCCCN1CCOCC1)N1CCN(c2nc(-c3ccccc3)cs2)CC1	-10	0	-5	9	5	.	.
CCCn1nc(C(=O)Nc2ccc3nc(N4CCOCC4)sc3c2)ccc1=O	.	.	-6	.	.	.	.
C(=C\c1ccccc1)/CN1CCN(C(c2ccnc3ccccc23)c2nnnn2C2CCCC2)CC1 (stereo unspecified)	.	.	-9	.	.	.	.

From PubChem
